The text below walks through data of ChEMBL document CHEMBL1944513, “Synthesis of novel 2-mercapto benzothiazole and 1,2,3-triazole based bis-heterocycles: their anti-inflammatory and anti-nociceptive activities” (Eur J Med Chem, 2012).

In general, inhibition in vivo refers to the change of the read-out against control, counted positive when it falls.

Each structure is given as a SMILES string. Activity calls are given as the source filed them. The rule behind the calls is not given here.

For data set [1], the system named is Rattus norvegicus. Nature of the data set: Antiinflammatory activity in Albino Wistar rat assessed as inhibition of carrageenan-induced paw edema at equimolar dosage of Ibuprofen 10 mg/kg, po administered 1 hr before carrageenan challenge measured after 3 hrs by plethysmometer. The class given is functional. The essentials:
(§1)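 Rats fasted 14 h with water only. Compounds given orally at dose equimolar to ibuprofen (10 mg/kg p.o.) 1 h before subplantar injection of 0.1 ml freshly prepared 1% carrageenan in saline into right hind paw. Control received 0.1 ml 0.9% saline orally. Change in paw volume (ml) at 3 and 5 h; % inhibition; one-way ANOVA with Dunnett's test.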

The test system of data set [2] is Rattus norvegicus. The data set can be described thus: Antiinflammatory activity in Albino Wistar rat assessed as inhibition of carrageenan-induced paw edema at equimolar dosage of Ibuprofen 10 mg/kg, po administered 1 hr before carrageenan challenge measured after 5 hrs by plethysmometer. The class given is functional. In a few lines:
as §1

The test system of data set [3] is Rattus norvegicus. The data set can be described thus: Antiinflammatory activity in Albino Wistar rat assessed as inhibition of carrageenan-induced paw edema at equimolar dosage of Ibuprofen 10 mg/kg, po administered 1 hr before carrageenan challenge by plethysmometer. Also on record: dose 10 mg/kg. The class given is functional, organism-based. Conditions: TDE = time-dependent effect, at 10 mg/kg. The essentials:
as §1
On the technique in general: Carrageenan injected into the paw causes an acute inflammation.

Data set [4] concerns Mus musculus. Nature of the data set: Analgesic activity in mouse assessed as inhibition of acetic acid-induced writhing at equimolar dosage of Ibuprofen 10 mg/kg, po administered 30 mins before to acetic acid challenge measured for 20 mins relative to control. On the set-up: dose 10 mg/kg. The class given is functional, organism-based. Conditions: at 10 mg/kg. The essentials: (§2)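 Writhing induced in mice by intraperitoneal 0.6% (v/v) acetic acid (80 mg/kg). Compounds given orally at dose equimolar to ibuprofen 10 mg/kg, 30 min before stimulus; ibuprofen 10 mg/kg orally as reference. Six animals per group.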

The test system of data set [5] is Rattus norvegicus. Nature of the data set: Ulcerogenicity in Albino Wistar rat assessed as gastric ulceration at equimolar dosage of Ibuprofen 30 mg/kg, po relative to control. The class given is toxicity, organism-based, Stomach. Also on record: dose 30 mg/kg, route oral. Conditions: in vivo. In a few lines:
(§3)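 Oral dosing at three times the anti-inflammatory dose: ibuprofen 30 mg/kg or equimolar test compound. Three animals per group, sacrificed afterwards. Stomach wall sections stained with haematoxylin-eosin and examined at 10x and 40x for mucosal, submucosal and epithelial damage.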

Data set [6] relates to Mus musculus. The data set can be described thus: Ulcerogenicity in mouse assessed as gastric ulceration at equimolar dosage of Ibuprofen 30 mg/kg, po relative to control. The class given is toxicity, organism-based, Stomach. On the set-up: dose 30 mg/kg, route oral. Conditions: in vivo.
A short description of data set [7]: Selectivity ratio of IC50 for human recombinant COX2 to IC50 for ram seminal vesicle COX1. The class given is tissue-based. The essentials:
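COX-1 and COX-2 purified chromatographically. Peroxidase read-out from TMPD oxidation during PGG2 to PGH2 reduction. Mix: 100 mM Tris-HCl pH 8.0, hematin, 3 mM EDTA, […], test compound; 1 min preincubation at 25 °C; started with arachidonic acid plus TMPD. Rate from absorbance rise at 603 nm over first 25 s. Ratio is IC50 COX-2/IC50 COX-1.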

For data set [8], the system named is Mus musculus. The data set can be described thus: Analgesic activity in mouse assessed as inhibition of acetic acid-induced writhing at 10 mg/kg, po administered 30 mins before to acetic acid challenge measured for 20 mins relative to control. The class given is functional, organism-based. On the set-up: dose 10 mg/kg. In a few lines: as §2
(Writhing tests count abdominal constrictions after an irritant is injected.)

Data set [9] concerns Rattus norvegicus. The data set can be described thus: Antiinflammatory activity in Albino Wistar rat assessed as inhibition of carrageenan-induced paw edema at 10 mg/kg, po administered 1 hr before carrageenan challenge measured after 3 hrs by plethysmometer. The class given is functional. In a few lines: as §1
Data set [10] concerns Rattus norvegicus. Nature of the data set: Antiinflammatory activity in Albino Wistar rat assessed as inhibition of carrageenan-induced paw edema at 10 mg/kg, po administered 1 hr before carrageenan challenge measured after 5 hrs by plethysmometer. The class given is functional. The essentials: as §1
The subject of data set [11] is Rattus norvegicus. Nature of the data set: Ulcerogenicity in Albino Wistar rat assessed as gastric ulceration at 30 mg/kg, po relative to untreated control. Also on record: dose 30 mg/kg, route oral. The class given is toxicity, organism-based, Stomach. Conditions: in vivo. In a few lines:
as §3

Data set [12] relates to Mus musculus. The data set can be described thus: Ulcerogenicity in mouse assessed as gastric ulceration at 30 mg/kg, po relative to untreated control. The class given is toxicity, organism-based, Stomach. On the set-up: dose 30 mg/kg, route oral. Particulars: in vivo.

As to `O=[N+]([O-])c1ccc(-n2cc(CSc3nc4ccccc4s3)nn2)cc1`, the inhibition in vivo was 75% with Rattus norvegicus [1] and 65.5% in the data set on Rattus norvegicus [2]. For the same molecule, in the data set on Rattus norvegicus [3], the inhibition result was “tde”. Further, the inhibition entry with Mus musculus [4] is “Active”. Besides, the Activity result in the data set on Rattus norvegicus [5] and in the data set with Mus musculus [6] was “Non-toxic” throughout.
As for `Brc1ccc(-n2cc(CSc3nc4ccccc4s3)nn2)cc1`, the inhibition in vivo is 75% in the data set with Rattus norvegicus [1] and 59.2% with Rattus norvegicus [2]. Besides, in the data set with Rattus norvegicus [3], the inhibition entry is “tde”. Further, the inhibition entry with Mus musculus [4] is “Active”. Besides, the Activity result in the data set on Rattus norvegicus [5] and with Mus musculus [6] was “Non-toxic” throughout.
Consider `Clc1cccc(-n2cc(CSc3nc4ccccc4s3)nn2)c1`, for which the inhibition in vivo is 35% in the data set on Rattus norvegicus [1] and 39.6% in the data set on Rattus norvegicus [2].
Take `Cc1ccc(-c2cc(C(F)(F)F)nn2-c2ccc(S(N)(=O)=O)cc2)cc1`: the Ratio IC50 in [7] was found to be 0.0028.
In the case of `Fc1ccc(-n2cc(CSc3nc4ccccc4s3)nn2)cc1`, the Ratio IC50 in data set [7] was found to be 0.441. Also, the inhibition in vivo with Rattus norvegicus [1] was determined as 77.8%; in the data set with Rattus norvegicus [2], 81.1%. Moreover, the inhibition result in the data set on Rattus norvegicus [3] was “tde”. Further, the inhibition result with Mus musculus [4] was “Active”. In addition, the Activity result with Rattus norvegicus [5] and in the data set with Mus musculus [6] was “Non-toxic” in each case.
Regarding `Clc1ccccc1-n1cc(CSc2nc3ccccc3s2)nn1`, the inhibition in vivo is 83.3% with Rattus norvegicus [1] and 78.1% with Rattus norvegicus [2]. In addition, in the data set with Rattus norvegicus [3], the inhibition entry is “tde”. Further, in the data set with Mus musculus [4], the inhibition entry is “Active”. Moreover, the Activity result in the data set with Rattus norvegicus [5] and in the data set with Mus musculus [6] was “Non-toxic” throughout.
For `O[C@@H]1[C@H](O)[C@@H](O)OC(Cn2cc(CSc3nc4ccccc4s3)nn2)[C@@H]1O` (stereo partly specified), the inhibition in vivo in the data set on Rattus norvegicus [1] came out at 63.3%; with Rattus norvegicus [2], 60.4%.
Taken in the same sequence, the figures for `OCC(O)Cn1cc(CSc2nc3ccccc3s2)nn1` (stereo unspecified) were 56.7% and 52.8%.
For the molecule `CC1(C)O[C@H]2OC(Cn3cc(CSc4nc5ccccc5s4)nn3)[C@@H]3OC(C)(C)O[C@@H]3[C@@H]2O1` (stereo partly specified), the Ratio IC50 in [7] is 1.53. Also, the inhibition in vivo amounted to 59.7% with Rattus norvegicus [1] and 56.6% in the data set on Rattus norvegicus [2].
Take `Cc1ccccc1-n1cc(CSc2nc3ccccc3s2)nn1`: the inhibition in vivo in the data set with Rattus norvegicus [1] is 47.3%; with Rattus norvegicus [2], 43.4%.
The like results for `CCOc1ccc(-n2cc(CSc3nc4ccccc4s3)nn2)cc1` were, in that order, 38.3% and 34%.
In the case of `CC(C)Cc1ccc(C(C)C(=O)O)cc1` (stereo unspecified) [IBUPROFEN], the inhibition entry in the data set with Mus musculus [8] was “Active”. The inhibition in vivo at 10 mg/kg with Rattus norvegicus [9] worked out at 69.5%; in the data set on Rattus norvegicus [10], 71.7%. Moreover, the Activity result with Rattus norvegicus [11] and in the data set with Mus musculus [12] was “Toxic” each time.
`Clc1ccc(-n2cc(CSc3nc4ccccc4s3)nn2)cc1`: the Ratio IC50 in [7] was 14.9. Also, the figures for the inhibition in vivo in the data set with Rattus norvegicus [1] and in the data set on Rattus norvegicus [2] were 50% and 43.4%, respectively.
`O=[N+]([O-])c1cccc(-n2cc(CSc3nc4ccccc4s3)nn2)c1`: the Ratio IC50 in data set [7] turned out to be 5.21. The inhibition in vivo in the data set on Rattus norvegicus [1] came to 11.7%; with Rattus norvegicus [2], 21.5%.
As for `c1cncc(-n2cc(CSc3nc4ccccc4s3)nn2)c1`, the inhibition in vivo in the data set on Rattus norvegicus [1] turned out to be 64%; in the data set with Rattus norvegicus [2], 56%.
As for `c1ccc(-n2cc(CSc3nc4ccccc4s3)nn2)cc1`, the inhibition in vivo in the data set with Rattus norvegicus [1] amounted to 46.7%; with Rattus norvegicus [2] it was 32.1%.
With `CC1(C)OCC(Cn2cc(CSc3nc4ccccc4s3)nn2)O1` (stereo unspecified), the inhibition in vivo with Rattus norvegicus [1] stood at 53.3%; in the data set on Rattus norvegicus [2] it was 49%.
